Laboratory results taken from ChEMBL document CHEMBL1124852, “Synthesis of 3-arylecgonine analogues as inhibitors of cocaine binding and dopamine uptake” (J Med Chem, 1990).

Assays:
[1] = target: Sodium-dependent dopamine transporter (Bos taurus, UniProt P27922); assay: Competitive inhibition against [3H]cocaine binding to cocaine receptor in bovine striatal tissue; format: tissue-based, Striatum
Method in brief: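 Bovine striatum (caudate, putamen, globus pallidus, nucleus accumbens) homogenised in ice-cold 10 mM Na2HPO4 with 0.32 M sucrose, pH 7.4. Pelleted twice at 17000g for 20 min and resuspended to about 3.0 mg/mL protein (Lowry). [3H]cocaine (29.7 Ci/mmol) binding measured by filtration. Triplicates; mean of three experiments; IC50 by log-logit transformation.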

[2] = organism: Bos taurus; assay: Competitive inhibition against [3H]dopamine uptake in bovine striatal tissue; format: functional, Striatum
Method in brief: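 Striatal P2 synaptosomes prepared in ice-cold 0.3 M sucrose with […], pH 7.4 (3000g for 10 min, then supernatant at 17000g for 20 min). [3H]dopamine (30 Ci/mmol) uptake read by filtration at 37 °C; nonspecific uptake measured at 4 °C. Run in triplicate; mean of three experiments; IC50 from log-logit transformation.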

Sequence of Sodium-dependent dopamine transporter (P27922 whole entry): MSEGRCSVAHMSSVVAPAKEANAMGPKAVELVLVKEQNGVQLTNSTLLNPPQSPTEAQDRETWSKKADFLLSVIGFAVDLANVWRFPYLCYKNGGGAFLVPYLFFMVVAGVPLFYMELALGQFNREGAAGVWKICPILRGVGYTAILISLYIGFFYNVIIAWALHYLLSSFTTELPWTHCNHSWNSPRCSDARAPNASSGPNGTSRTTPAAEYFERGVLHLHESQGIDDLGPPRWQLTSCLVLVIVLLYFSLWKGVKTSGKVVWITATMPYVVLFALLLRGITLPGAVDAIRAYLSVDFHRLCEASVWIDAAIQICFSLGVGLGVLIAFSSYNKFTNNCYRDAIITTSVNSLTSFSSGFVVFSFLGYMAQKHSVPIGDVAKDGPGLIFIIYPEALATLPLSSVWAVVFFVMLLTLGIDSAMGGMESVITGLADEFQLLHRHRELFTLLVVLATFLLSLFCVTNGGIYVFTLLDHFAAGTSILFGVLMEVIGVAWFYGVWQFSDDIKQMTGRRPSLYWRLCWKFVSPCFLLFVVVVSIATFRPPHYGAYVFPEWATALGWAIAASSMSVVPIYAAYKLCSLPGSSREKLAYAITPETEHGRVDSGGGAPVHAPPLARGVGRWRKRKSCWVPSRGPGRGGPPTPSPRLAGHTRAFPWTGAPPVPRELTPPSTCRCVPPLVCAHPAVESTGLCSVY

SMILES	IC50 [1] [nM]	IC50 [2] [nM]	IC50 ([2]; Bos taurus, Striatum) [nM]
COC(=O)[C@@H]1C2CC[C@H](C[C@@H]1c1ccccc1)N2C (mixture of isomers; form 1)	22	133	–
COC(=O)C1C(c2ccc(N)cc2)CC2CCC1N2C (stereo not drawn)	192	–	557
COC(=O)[C@@H]1C2CC[C@H](C[C@@H]1c1ccccc1)N2C (mixture of isomers; form 2)	1200	2100	–
COC(=O)C1C(c2ccc([N+](=O)[O-])cc2[N+](=O)[O-])CC2CCC1N2C (racemic)	11000	–	30000
